Converted amounts (≈) assume the structure as drawn. “And” between values parts separate entries of the source, which are not always exact repeats. Equal values may be shown once. Read-outs that look alike come from different tables or passages of the source. Where a SMILES comes first, the peptide text is derived from it. [ ]: non-standard residue; d: D form. dPhe(4-Cl) = N[C@H](Cc1ccc(Cl)cc1)C(=O)O; aIle = CC[C@@H](C)[C@H](N)C(=O)O; dPhLac = O=C(O)[C@H](O)Cc1ccccc1; Sar = CNCC(=O)O
What was measured:
P. falciparum strain 3D7 [1] = experiment: microbe, parasite or virus in culture; conditions: Plasmodium falciparum, 3D7, read-out: IC50 (P. falciparum 3D7)
[2] = Intrinsic microsomal clearance, mouse liver microsomes; assay type: in vitro ADME; conditions: for intrinsic microsomal clearance (Clint), mouse: mouse liver microsomes
M. tuberculosis H37Rv = conditions: drug-susceptible Mtb H37Rv; 6 days + 48 h resazurin
Mycobacterium vaccae = experiment: MIC against Mycobacterium vaccae, microplate alamar blue broth dilution assay; assay type: cell-based
[3] = Plasma stability, mouse plasma; assay type: in vitro ADME
Summary of the method: (§1)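 Test compound incubated in human or mouse plasma for 2 h at 37 °C. The amount of compound remaining afterward was quantified and reported as percent remaining.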

P. falciparum strain 3D7 [4] = conditions: strain 3D7, 3 h
[5] = Plasma stability, human plasma; assay type: in vitro ADME; conditions: 2 h incubation at 37 °C
Summary of the method: as §1

human serum albumin = human serum albumin (Homo sapiens, UniProt P02768); experiment: Human serum albumin binding; assay type: in vitro ADME
Sequence of human serum albumin (P02768 25-609): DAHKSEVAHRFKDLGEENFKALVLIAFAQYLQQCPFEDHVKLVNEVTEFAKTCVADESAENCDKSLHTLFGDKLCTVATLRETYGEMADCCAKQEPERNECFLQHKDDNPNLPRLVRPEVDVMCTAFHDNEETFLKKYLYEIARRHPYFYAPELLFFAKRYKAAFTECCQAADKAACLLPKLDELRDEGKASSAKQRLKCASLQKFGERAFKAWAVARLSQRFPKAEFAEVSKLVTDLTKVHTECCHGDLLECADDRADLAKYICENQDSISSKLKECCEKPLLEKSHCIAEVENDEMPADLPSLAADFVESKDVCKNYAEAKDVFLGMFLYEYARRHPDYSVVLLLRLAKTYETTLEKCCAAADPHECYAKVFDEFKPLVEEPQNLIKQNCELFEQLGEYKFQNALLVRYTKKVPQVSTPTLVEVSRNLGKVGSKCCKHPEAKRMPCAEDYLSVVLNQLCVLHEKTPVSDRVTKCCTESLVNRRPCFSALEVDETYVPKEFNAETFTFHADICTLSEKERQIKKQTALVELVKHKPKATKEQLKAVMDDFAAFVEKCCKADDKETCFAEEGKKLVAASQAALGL

[6] = Kinetic aqueous solubility; assay type: physicochemical
[7] = Intrinsic microsomal clearance, human liver microsomes; assay type: in vitro ADME; conditions: for intrinsic microsomal clearance (Clint), human: human liver microsomes
Plasmodium falciparum = conditions: natural product; cited from earlier work
M. tuberculosis H37Ra = conditions: natural product; cited from earlier work

Molecule | intrinsic microsomal clearance (Clint), mouse [2] | remaining at 2 h [3] | IC50 (P. falciparum strain 3D7 [4]) | IC50 | % human serum albumin binding (%HSA) (human serum albumin) | solubility kinetic [6] | intrinsic microsomal clearance (Clint), human [7] | also measured
CCN(CC)CCCC(C)Nc1ccnc2cc(Cl)ccc12 (centres unmarked) [CQ, chloroquine] |  |  |  |  |  |  |  | IC50 (P. falciparum strain 3D7 [1]): 0.005 µM
CC[C@@H](C)[C@@H]1NC(=O)[C@@H](Cc2ccccc2)OC(=O)CN(C)C(=O)[C@H]([C@H](C)CC)NC(=O)[C@@H](Cc2ccccc2)OC(=O)CN(C)C1=O [Compound 9] (cyclo([Sar][dPhLac][aIle][Sar][dPhLac][aIle])) | 38.3 mL/(min g) tissue | 18% | 2.3 µM | > 100 µM | 88% | > 180 µg/mL | 46.53 mL/(min g) tissue | stability in mouse microsomes (in words) [2]: low stability; MIC (Mtb H37Rv) (M. tuberculosis H37Rv): > 80 µM; MIC (M. vaccae) (Mycobacterium vaccae): 18.8 µM (≈ 12.5 µg/mL); plasma stability (% remaining), human plasma [5]: 103%; stability in human microsomes (in words) [7]: moderate stability
CC(C)C[C@@H]1NC(=O)[C@@H](Cc2ccccc2)OC(=O)CN(C)C(=O)[C@H](CC(C)C)NC(=O)[C@@H](Cc2ccccc2)OC(=O)CN(C)C1=O [Compound 10] (cyclo(L[Sar][dPhLac]L[Sar][dPhLac])) |  |  |  |  |  | > 180 µg/mL |  | 
CC(C)[C@@H]1NC(=O)[C@@H](Cc2ccccc2)OC(=O)CN(C)C(=O)[C@H](C(C)C)NC(=O)[C@@H](Cc2ccccc2)OC(=O)CN(C)C1=O [Compound 11] (cyclo([Sar][dPhLac]V[Sar][dPhLac]V)) |  |  | 7.5 µM | > 100 µM |  | 80 µg/mL (≈ 126 µM) |  | 
CN1CC(=O)O[C@H](Cc2ccccc2)C(=O)NCC(=O)N(C)CC(=O)O[C@H](Cc2ccccc2)C(=O)NCC1=O [Compound 12] (cyclo(G[Sar][dPhLac]G[Sar][dPhLac])) | 52.00 mL/(min g) tissue | 0% | 20.1 µM | > 100 µM | 54.7% | 81 µg/mL (≈ 147 µM) | 34.00 mL/(min g) tissue | 
CC[C@H](C)[C@@H]1NC(=O)[C@@H](Cc2ccccc2)OC(=O)CNC(=O)[C@H]([C@@H](C)CC)NC(=O)[C@@H](Cc2ccccc2)OC(=O)CNC1=O [Compound 13] (cyclo(G[dPhLac]IG[dPhLac]I)) | 65.90 mL/(min g) tissue | 0% | 13.8 µM | > 100 µM | 91.02% | 6 µg/mL (≈ 9.42 µM) | 32.80 mL/(min g) tissue | 
CC(C)[C@@H]1NC(=O)[C@@H](Cc2ccccc2)NC(=O)CN(C)C(=O)[C@H](C(C)C)NC(=O)[C@@H](Cc2ccccc2)NC(=O)CN(C)C1=O [Compound 15] (cyclo([Sar][dF]V[Sar][dF]V)) | 7.52 mL/(min g) tissue |  | 7.7 µM | > 100 µM |  |  | 3.60 mL/(min g) tissue | 
CC[C@@H](C)[C@@H]1NC(=O)[C@@H](Cc2ccccc2)NC(=O)CN(C)C(=O)[C@H]([C@H](C)CC)NC(=O)[C@@H](Cc2ccccc2)NC(=O)CN(C)C1=O [Compound 16] (cyclo([Sar][dF][aIle][Sar][dF][aIle])) | 47.71 mL/(min g) tissue |  | 2.2 µM | > 100 µM |  |  | 18.90 mL/(min g) tissue | 
CC[C@@H](C)[C@@H]1NC(=O)[C@@H](Cc2ccc(Cl)cc2)NC(=O)CN(C)C(=O)[C@H]([C@H](C)CC)NC(=O)[C@@H](Cc2ccc(Cl)cc2)NC(=O)CN(C)C1=O [Compound 17] (cyclo([Sar][dPhe(4-Cl)][aIle][Sar][dPhe(4-Cl)][aIle])) |  |  | 1.8 µM | 26 µM | 95% and 95.24% | 34 µg/mL (≈ 46.5 µM) |  | 
CC[C@@H](C)[C@@H]1NC(=O)[C@@H](Cc2ccc(OC)cc2)NC(=O)CN(C)C(=O)[C@H]([C@H](C)CC)NC(=O)[C@@H](Cc2ccc(OC)cc2)NC(=O)CN(C)C1=O [Compound 18] (cyclo([Sar][dY](Me)[aIle][Sar][dY](Me)[aIle])) | 13.25 mL/(min g) tissue |  | 4.1 µM | > 100 µM | 77.2% | 124 µg/mL (≈ 172 µM) | 8.18 mL/(min g) tissue | 
CC[C@@H](C)[C@@H]1NC(=O)[C@@H](CC(C)C)NC(=O)CN(C)C(=O)[C@H]([C@H](C)CC)NC(=O)[C@@H](CC(C)C)NC(=O)CN(C)C1=O [Compound 19] (cyclo([dL][aIle][Sar][dL][aIle][Sar])) | 5.79 mL/(min g) tissue | 88% |  |  | 37% and 37.15% | ≥ 184 µg/mL | 6.07 mL/(min g) tissue | 
hirsutellide A |  |  |  |  |  |  |  | IC50 (Plasmodium falciparum) (Plasmodium falciparum): 2.8 µg/mL; MIC (M. tuberculosis H37Ra) (M. tuberculosis H37Ra): 6 to 12 µg/mL
